Assays:
Trypanosoma cruzi = test: Growth inhibition of trypomastigote form of Trypanosoma cruzi Y infected in human U2OS cells at 50 uM measured after 72 hrs by DRAQ5 DNA dye based confocal microscopic analysis relative to control; type: organism-based; conditions: for inhibition at 50 µM: Trypanosoma cruzi, Y, U2OS, read-out: GI
Leishmania infantum = test: Growth inhibition of luciferase expressing Leishmania infantum axenic amastigotes infected in human THP1 cells at 10 uM measured after 72 hrs by steady-glo luminescence assay relative to control; type: organism-based; conditions: leishmania infantum, 72 h, 10 µM
Pteridine reductase 1 = target: T1, Pteridine reductase 1 (Leishmania major, UniProt Q01782); test: Inhibition of Leishmania major pteridine reductase 1 using di-hydrobiopterine as substrate in presence of NADPH; conditions: read-out: IC50
T1 sequence (Q01782 whole entry): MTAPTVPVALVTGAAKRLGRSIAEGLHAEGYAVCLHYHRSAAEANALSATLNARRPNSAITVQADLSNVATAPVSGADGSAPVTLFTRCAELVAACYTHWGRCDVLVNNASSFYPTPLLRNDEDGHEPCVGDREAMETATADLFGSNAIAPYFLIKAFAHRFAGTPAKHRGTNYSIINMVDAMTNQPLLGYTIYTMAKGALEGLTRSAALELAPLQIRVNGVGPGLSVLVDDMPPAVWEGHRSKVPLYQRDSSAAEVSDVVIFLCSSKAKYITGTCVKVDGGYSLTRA
Summary of the method: (§1)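 Photometric PTR1 assay with NADPH and dihydrobiopterin substrate. H₄B formation is coupled non-enzymatically to cytochrome c reduction, read as signal increase at 550 nm.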

[1] = Inhibition of N-terminal His-tagged Trypanosoma brucei pteridine reductase 1 using di-hydrobiopterine as substrate measured at 1 min interval for 50 mins in presence of NADPH; summary of the method: as §1
Trypanosoma brucei [2] = test: Inhibition of N-terminal His-tagged Trypanosoma brucei pteridine reductase 1 at 50 uM using di-hydrobiopterine as substrate measured at 1 min interval for 50 mins in presence of NADPH relative to control; summary of the method: as §1
[3] = target: T2, Pteridine reductase 1 (Leishmania major) (UniProt Q01782); test: Inhibition of Leishmania major pteridine reductase 1 at 50 uM using di-hydrobiopterine as substrate in presence of NADPH relative to control; summary of the method: as §1
T2 sequence (whole entry): T1 sequence (Q01782 whole entry)

Trypanosoma brucei [4] = test: Growth inhibition of Trypanosoma brucei bloodstream forms at 10 uM measured after 72 hrs by resazurin-based fluorescence assay relative to control; type: organism-based; conditions: Trypanosoma brucei, read-out: GI
Trypanosoma brucei [5] = test: Inhibition of PTR1 in Trypanosoma brucei bloodstream forms assessed as potentiation of methotrexate-induced parasitic cell growth inhibition at 10 uM measured after 72 hrs by resazurin-based fluorescence assay (reference value: 19 +/- 6%)
Summary of the method: (§2)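 Bloodstream-form T. brucei resazurin assay: 72 h at 37 °C, 5% CO₂, then fluorescence at ex 540/em 620 nm. Benzothiazole was tested at 10 μM alone and with 4 μM methotrexate. The index is the combination's activity divided by the sum of the activities of 10 μM benzothiazole and 4 μM methotrexate given separately.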

Trypanosoma brucei [6] = test: Inhibition of PTR1 in Trypanosoma brucei bloodstream forms assessed as potentiation of methotrexate-induced parasitic cell growth inhibition by measuring potentiation index at 10 uM measured after 72 hrs by resazurin-based fluorescence assay relative to control (methotrexate); type: functional; summary of the method: as §2
[7] = target: Voltage-gated inwardly rectifying potassium channel KCNH2 (Homo sapiens, UniProt Q12809); test: Displacement of Tracer Red from human ERG by fluorescence polarization assay
Cytochrome P450 1A2 = target: T3, Cytochrome P450 1A2 (Homo sapiens, UniProt P05177); test: Inhibition of human CYP1A2 expressed in baculovirus infected insect cells using beetle D-luciferin as substrate preincubated for 30 mins followed by NADPH addition and measured after 30 mins by CYP450-Glo assay
T3 sequence (P05177 whole entry): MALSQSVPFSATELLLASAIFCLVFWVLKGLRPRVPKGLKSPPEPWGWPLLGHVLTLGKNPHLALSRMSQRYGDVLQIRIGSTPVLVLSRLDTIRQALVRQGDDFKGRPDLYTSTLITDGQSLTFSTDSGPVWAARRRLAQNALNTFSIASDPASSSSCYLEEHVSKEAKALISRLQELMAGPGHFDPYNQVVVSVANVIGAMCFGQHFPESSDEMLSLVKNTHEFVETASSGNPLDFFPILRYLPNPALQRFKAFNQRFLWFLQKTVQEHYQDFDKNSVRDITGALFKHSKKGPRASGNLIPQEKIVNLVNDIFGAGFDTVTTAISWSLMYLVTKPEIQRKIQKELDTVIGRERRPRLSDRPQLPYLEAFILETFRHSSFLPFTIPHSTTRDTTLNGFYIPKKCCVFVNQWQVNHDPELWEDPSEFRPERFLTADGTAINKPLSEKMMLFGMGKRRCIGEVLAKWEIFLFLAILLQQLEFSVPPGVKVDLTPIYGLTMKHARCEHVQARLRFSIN

Cytochrome P450 2C9 = Cytochrome P450 2C9 (Homo sapiens, UniProt P11712); test: Inhibition of human CYP2C9 expressed in baculovirus infected insect cells using beetle D-luciferin as substrate preincubated for 30 mins followed by NADPH addition and measured after 30 mins by CYP450-Glo assay
Cytochrome P450 2C19 = Cytochrome P450 2C19 (Homo sapiens, UniProt P33261); test: Inhibition of human CYP2C19 expressed in baculovirus infected insect cells using beetle D-luciferin as substrate preincubated for 30 mins followed by NADPH addition and measured after 30 mins by CYP450-Glo assay
Cytochrome P450 2D6 = Cytochrome P450 2D6 (Homo sapiens, UniProt P10635); test: Inhibition of human CYP2D6 expressed in baculovirus infected insect cells using beetle D-luciferin as substrate preincubated for 30 mins followed by NADPH addition and measured after 30 mins by CYP450-Glo assay
Cytochrome P450 3A4 = Cytochrome P450 3A4 (Homo sapiens, UniProt P08684); test: Inhibition of human CYP3A4 expressed in baculovirus infected insect cells using beetle D-luciferin as substrate preincubated for 30 mins followed by NADPH addition and measured after 30 mins by CYP450-Glo assay
[8] = Cytotoxicity against human A549 cells after 48 hrs by Celltiter-glo assay; type: cell-based
[9] = Cytotoxicity against human THP1 cells after 72 hrs by MTT assay; type: cell-based, THP-1; conditions: read-out: NOAEL
[10] = Cytotoxicity against human U2OS cells assessed as reduction in cell number; type: cell-based
[11] = Mitochondrial toxicity in human 786-O cells measured after 6 hrs by MitoTracker Red chloromethyl-X-rosamine based assay; type: cell-based, 786-0
[12] = Selectivity ratio of IC50 for Leishmania major pteridine reductase 1 to IC50 for N-terminal His-tagged Trypanosoma brucei pteridine reductase 1

Sequence of Voltage-gated inwardly rectifying potassium channel KCNH2 (Q12809 whole entry): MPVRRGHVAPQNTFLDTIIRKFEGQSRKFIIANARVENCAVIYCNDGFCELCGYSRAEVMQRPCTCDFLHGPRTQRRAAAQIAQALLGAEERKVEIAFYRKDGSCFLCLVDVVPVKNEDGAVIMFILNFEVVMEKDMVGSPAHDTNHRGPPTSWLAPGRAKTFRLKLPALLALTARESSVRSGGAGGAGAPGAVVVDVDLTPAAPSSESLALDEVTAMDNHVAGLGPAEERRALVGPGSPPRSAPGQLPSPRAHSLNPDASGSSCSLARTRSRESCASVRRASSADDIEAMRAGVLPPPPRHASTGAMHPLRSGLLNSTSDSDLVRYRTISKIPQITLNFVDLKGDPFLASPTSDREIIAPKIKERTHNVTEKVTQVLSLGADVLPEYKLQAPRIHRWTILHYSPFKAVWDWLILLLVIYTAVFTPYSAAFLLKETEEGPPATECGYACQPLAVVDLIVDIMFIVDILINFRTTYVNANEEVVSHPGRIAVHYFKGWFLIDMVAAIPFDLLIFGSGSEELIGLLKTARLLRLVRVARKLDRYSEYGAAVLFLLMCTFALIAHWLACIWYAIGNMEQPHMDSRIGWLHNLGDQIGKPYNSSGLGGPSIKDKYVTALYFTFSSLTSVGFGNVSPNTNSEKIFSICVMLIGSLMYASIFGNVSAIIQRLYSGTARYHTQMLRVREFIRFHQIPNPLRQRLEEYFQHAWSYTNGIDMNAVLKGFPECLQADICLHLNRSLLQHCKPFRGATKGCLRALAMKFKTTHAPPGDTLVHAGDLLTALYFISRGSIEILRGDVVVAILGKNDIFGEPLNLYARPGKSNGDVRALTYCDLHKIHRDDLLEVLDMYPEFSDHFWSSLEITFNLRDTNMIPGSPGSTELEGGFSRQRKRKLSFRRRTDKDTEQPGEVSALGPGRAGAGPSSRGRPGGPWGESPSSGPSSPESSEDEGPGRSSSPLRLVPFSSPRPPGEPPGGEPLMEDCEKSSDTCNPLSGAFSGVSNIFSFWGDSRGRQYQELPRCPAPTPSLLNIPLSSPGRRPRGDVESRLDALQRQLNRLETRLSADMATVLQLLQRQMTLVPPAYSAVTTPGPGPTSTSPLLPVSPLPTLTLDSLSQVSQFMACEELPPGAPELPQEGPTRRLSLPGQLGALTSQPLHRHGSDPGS
Sequence of Cytochrome P450 2C9 (P11712 whole entry): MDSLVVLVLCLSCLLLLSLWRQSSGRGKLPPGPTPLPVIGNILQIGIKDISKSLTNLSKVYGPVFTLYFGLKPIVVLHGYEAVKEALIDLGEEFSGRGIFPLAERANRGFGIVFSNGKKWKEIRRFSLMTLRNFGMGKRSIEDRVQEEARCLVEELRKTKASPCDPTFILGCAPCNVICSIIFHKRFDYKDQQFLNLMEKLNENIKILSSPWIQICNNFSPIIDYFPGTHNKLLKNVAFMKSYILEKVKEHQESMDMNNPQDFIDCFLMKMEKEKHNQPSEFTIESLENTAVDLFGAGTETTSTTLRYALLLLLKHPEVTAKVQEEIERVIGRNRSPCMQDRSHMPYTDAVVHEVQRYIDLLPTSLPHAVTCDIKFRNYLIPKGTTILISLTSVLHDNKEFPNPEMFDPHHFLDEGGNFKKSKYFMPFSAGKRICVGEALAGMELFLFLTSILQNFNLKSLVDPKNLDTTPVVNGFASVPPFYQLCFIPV
Sequence of Cytochrome P450 2D6 (P10635 whole entry): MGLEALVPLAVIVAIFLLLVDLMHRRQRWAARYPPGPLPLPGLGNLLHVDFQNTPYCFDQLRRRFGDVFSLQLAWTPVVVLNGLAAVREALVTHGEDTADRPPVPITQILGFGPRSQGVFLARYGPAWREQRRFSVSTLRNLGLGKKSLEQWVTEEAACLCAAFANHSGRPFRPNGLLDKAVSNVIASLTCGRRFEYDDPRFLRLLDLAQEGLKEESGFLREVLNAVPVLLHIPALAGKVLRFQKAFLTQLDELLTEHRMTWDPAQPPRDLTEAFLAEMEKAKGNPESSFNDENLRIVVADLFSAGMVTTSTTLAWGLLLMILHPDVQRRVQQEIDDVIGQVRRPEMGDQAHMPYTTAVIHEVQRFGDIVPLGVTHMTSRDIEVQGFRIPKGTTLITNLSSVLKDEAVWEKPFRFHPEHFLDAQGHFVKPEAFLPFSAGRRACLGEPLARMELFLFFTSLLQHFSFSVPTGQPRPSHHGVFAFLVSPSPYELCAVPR
Sequence of Cytochrome P450 2C19 (P33261 whole entry): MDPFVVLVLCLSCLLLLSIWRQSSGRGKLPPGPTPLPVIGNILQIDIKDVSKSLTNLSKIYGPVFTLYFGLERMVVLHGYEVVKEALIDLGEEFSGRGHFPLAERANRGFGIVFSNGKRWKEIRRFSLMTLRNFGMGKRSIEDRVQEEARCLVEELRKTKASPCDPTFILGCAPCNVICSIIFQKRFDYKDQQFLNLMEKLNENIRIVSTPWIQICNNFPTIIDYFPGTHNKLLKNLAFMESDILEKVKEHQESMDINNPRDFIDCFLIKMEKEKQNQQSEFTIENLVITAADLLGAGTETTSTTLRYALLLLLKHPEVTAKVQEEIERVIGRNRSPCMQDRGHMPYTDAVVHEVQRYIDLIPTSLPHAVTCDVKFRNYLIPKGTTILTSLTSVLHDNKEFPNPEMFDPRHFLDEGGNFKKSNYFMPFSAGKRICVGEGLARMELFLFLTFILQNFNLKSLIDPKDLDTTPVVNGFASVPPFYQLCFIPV
Sequence of Cytochrome P450 3A4 (P08684 whole entry): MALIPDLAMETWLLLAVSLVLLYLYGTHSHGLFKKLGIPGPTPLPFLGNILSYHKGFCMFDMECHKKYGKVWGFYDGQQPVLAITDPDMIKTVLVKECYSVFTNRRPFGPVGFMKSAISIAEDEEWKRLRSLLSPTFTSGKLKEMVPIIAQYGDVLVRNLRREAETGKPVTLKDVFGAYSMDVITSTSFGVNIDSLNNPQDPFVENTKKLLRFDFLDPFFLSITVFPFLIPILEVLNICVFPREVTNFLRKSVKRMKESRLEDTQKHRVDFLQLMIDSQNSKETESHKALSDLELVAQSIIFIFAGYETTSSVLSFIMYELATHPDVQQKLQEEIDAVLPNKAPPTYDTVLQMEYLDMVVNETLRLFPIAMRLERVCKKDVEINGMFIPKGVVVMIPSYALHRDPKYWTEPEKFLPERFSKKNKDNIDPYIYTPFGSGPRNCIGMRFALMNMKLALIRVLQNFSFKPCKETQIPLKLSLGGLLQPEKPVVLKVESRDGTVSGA

Structure (SMILES)	inhibition at 50 µM (Trypanosoma cruzi) [%]	growth inhibition (GI) (Leishmania infantum)	IC50 (Pteridine reductase 1) [µM]	IC50 [1] [µM]	inhibition (Trypanosoma brucei [2]) [%]	inhibition [3] [%]	inhibition at 10 µM (Trypanosoma brucei [4]) [%]	growth inhibition (GI) (Trypanosoma brucei [5]) [%]	Ratio (Trypanosoma brucei [6])	IC50 [7] [µM]	IC50 (Cytochrome P450 1A2) [µM]	IC50 (Cytochrome P450 2C9) [µM]	IC50 (Cytochrome P450 2C19) [µM]	IC50 (Cytochrome P450 2D6) [µM]	IC50 (Cytochrome P450 3A4) [µM]	GI50 at 48 h [8] [µM]	MNTC at 72 h [9] [µM]	GI50 [10] [µM]	IC50 at 6 h [11] [µM]	Ratio IC50 [12]	other results
Nc1nc2ccc(SCc3ccc(C(=O)NCc4ccccc4)cc3)cc2s1	19.2	Non-Toxic	30	0.5	> 60	> 60	26 to 33	80	1.6	> 25	> 25	< 10	< 10	< 10	< 10	< 10	10 to 25	> 25	> 25	2 to 100	
N#Cc1ccc(CSc2ccc3nc(N)sc3c2)cc1	27.3	Non-Toxic	12.4	0.35	> 60	> 60	29 to 35	63	1.3		> 25	10 to 25	< 10	< 10	< 10	> 25	> 25	> 25	< 10	2 to 100	
N#Cc1ccc(CS(=O)(=O)c2ccc3nc(N)sc3c2)cc1		Non-Toxic		3	> 60	55.5	9 to 13	48	1.5	> 25	> 25	> 25	10 to 25	< 10	< 10	> 25	> 25	> 25	> 25	2 to 100	growth inhibition (GI) (Trypanosoma cruzi; trypanosoma cruzi, 50 µM): Non-Toxic
COC(=O)C1CCN(C(=O)c2ccc(CSc3ccc4nc(N)sc4c3)cc2)CC1	16.3	Non-Toxic	15.1	0.93	> 60	> 60	42 to 53	93	1.3	> 25	> 25	> 25	< 10	< 10	< 10	> 25	> 25	> 25	> 25	2 to 100	
Nc1nc2ccc(SCc3ccc(Cl)c(Cl)c3)cc2s1	21.4	Non-Toxic	10	0.9	> 60	> 60	41 to 46	65	1.1	> 25	10 to 25	> 25	< 10	< 10	< 10	10 to 25	> 25	> 25	> 25	2 to 100	
Nc1nc2ccc(SC(F)(F)F)cc2s1	37.4	Non-Toxic	1.9	0.5	> 60	> 60	11	33	1.1	10 to 25	> 25	> 25	> 25	> 25	> 25	< 10	10 to 25	> 25	> 25	2 to 100	
COC(=O)c1ccc(CSc2ccc3nc(N)sc3c2)cc1	23	Non-Toxic	47.6	0.92	> 60	> 60	7 to 17	69	2.7	> 25	10 to 25	< 10	< 10	< 10	< 10	> 25	10 to 25	> 25	> 25	2 to 100	

Reference: ChEMBL document CHEMBL4387708, “Enhancement of Benzothiazoles as Pteridine Reductase-1 Inhibitors for the Treatment of Trypanosomatidic Infections” (J Med Chem, 2019)
